# Measurements collected from several papers.
# Protocols differ between the studies behind these lines.
# Target: RAC-gamma serine/threonine-protein kinase (AKT3, Homo sapiens, UniProt Q9Y243)
Structure (SMILES),effect on,action,technique,concentration,measurement,result
Cn1cc(-c2cc(F)cc(N3CCn4c(cc5c4CCCC5)C3=O)c2CO)cc(Nc2ccc(N3CCN(C4COC4)CC3)cn2)c1=O,enzyme activity,inhibitor,,0.1 µM,inhibition,5%
O=c1[nH]c2ccccc2n1C1CCN(Cc2ccc(-c3[nH]c4cc5ncnc5cc4nc3-c3ccccc3)cc2)CC1,cell-free assay,,,0.5 µM,remaining signal,103%
COc1cc(Nc2ncc(F)c(Nc3ccc4c(n3)NC(=O)C(C)(C)O4)n2)cc(OC)c1OC,binding,,competition with immobilised ligand,10 µM,inhibition,0%
Cn1cc(-c2cccc(N3CCc4c(sc5c4CC(C)(C)C5)C3=O)c2CO)cc(Nc2ccncn2)c1=O,enzyme activity,inhibitor,,1 µM,inhibition,6%
Cn1cncc1[C@](O)(COc1ccc(C#N)cc1-c1ccc(OC(F)(F)F)cc1)c1ccc(C#N)cc1,cell-free assay,,competition with immobilised ligand,1 µM,remaining binding,100%
CC(C)(C)c1cc(C=C(C#N)C#N)cc(Br)c1O,enzyme activity,inhibitor,,0.5 µM,remaining activity,111%
N#CC1(c2ccccn2)CCN(Cc2cc(C(=O)O)c(=O)n3ccccc23)CC1,cell-free assay,,competition with immobilised ligand,1 µM,remaining binding,100%
Nc1ncc(-c2nc(N3CCOCC3)nc(N3CCOCC3)n2)c(C(F)F)n1,binding,,competition with immobilised ligand,10 µM,remaining binding,59%
COc1ncccc1-c1cnn2ccc(N3CCN(C(=O)OC(C)C)CC3)nc12,binding,,competition with immobilised ligand,1 µM,remaining binding,100%
Cc1nn(C)cc1-c1nc2c(N3CCN(Cc4ccc(Cl)cc4)CC3)c(Cl)cnc2[nH]1,binding,,competition with immobilised ligand,1 µM,remaining binding,100%
